From ChEMBL document CHEMBL1141713, “Bisphosphonate inhibitors of ATP-mediated HIV-1 reverse transcriptase catalyzed excision of chain-terminating 3'-azido, 3'-deoxythymidine: a QSAR investigation” (Bioorg Med Chem, 2008)
Calls of active or inactive are those of the source. The rule behind the calls is not given here.

Experiments:
[1] = Toxicity against human NCI-H460 cells assessed as growth inhibition by broth microdilution method; format: cell-based
How it was run: (§1)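 Cells grown in RPMI-1640 with 2mM L-glutamine and 10% FBS at 37°C, 5% CO₂. Seeded at 5,000 cells/well and exposed to compounds in half-log serial dilution, 316μM–10nM (100μM–10nM when the DMSO stock was used), for 4 days. Read-out by MTT, absorbance at 600nm. IC₅₀ fitted to a rectangular hyperbola with Imax fixed at 100%.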

[2] = Toxicity against human SF268 cells assessed as growth inhibition by broth microdilution method; format: cell-based, SF-268; how it was run: as §1
[3] = test system: Human immunodeficiency virus 1; assay: Inhibition of the ATP-mediated HIV1 reverse transcriptase D67N/K70R/T215F/K219Q mutant catalyzed DNA synthesis
[4] = Inhibition of the ATP-mediated HIV1 reverse transcriptase D67N/K70R/T215F/K219Q mutant catalyzed 3'-azido, 3'-deoxythymidine excision from AZT-terminated DNA primers; design: species or system Human immunodeficiency virus 1
How it was run: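 TAM-RT incubated with 5′-³²P-labeled 57/19 heteropolymeric DNA T/P whose 20 nt primer was chain-terminated with AZTMP (RT:T/P 4:1), in 50 mM Tris-HCl pH 8.0, 50 mM KCl, with or without varying bisphosphonate. Started with 10 mM MgCl₂ + 3.0 mM ATP, inorganic pyrophosphatase included. Timed aliquots quenched in formamide/EDTA dye. 20 nt and 19 nt excision product resolved on denaturing gel, quantified by phosphorimaging; IC₅₀.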

[5] = Toxicity against human MCF7 cells assessed as growth inhibition by broth microdilution method; format: cell-based; how it was run: as §1

In the case of `O=P(O)(O)C(Nc1cccc(-c2ccccc2)c1)P(=O)(O)O`, the IC50 [1] is reported as 253 µM, the IC50 [2] is reported as 269 µM and the Activity [3] is reported as “inactive”. It also gave an IC50 [4] of 3.2 µM, a pIC50 [4] of 5.5 and an IC50 [5] of 289 µM.

In the case of `Nc1ccccc1CC(O)(P(=O)(O)O)P(=O)(O)O`, the IC50 [1] is reported as 187 µM, the IC50 [2] is reported as 186 µM and the Activity [3] is reported as “inactive”. The IC50 [4] was 38 µM, the pIC50 [4] was 4.4 and the IC50 [5] was 205 µM.

For `O=P(O)(O)C(O)(Cc1ccc(-c2ccc(F)cc2)cc1)P(=O)(O)O`, the IC50 [1] was > 300 µM, the IC50 [2] was > 300 µM and the Activity [3] was “inactive”. The IC50 [4] was 2.9 µM, the pIC50 [4] was 5.5 and the IC50 [5] was > 300 µM.

In the case of `O=P(O)(O)C(Nc1cccc(Br)c1)P(=O)(O)O`, the IC50 [1] is reported as > 300 µM, the IC50 [2] is reported as > 300 µM and the Activity [3] is reported as “inactive”. The IC50 [4] was 1 µM, the pIC50 [4] was 6 and the IC50 [5] was > 300 µM.

For `CN(C)c1ccccc1CC(O)(P(=O)(O)O)P(=O)(O)O`, the IC50 [1] was > 300 µM, the IC50 [2] was > 300 µM and the Activity [3] was “inactive”. The IC50 [4] was 51.3 µM, the pIC50 [4] was 4.3 and the IC50 [5] was > 300 µM.

`CCCCCCCCCC(O)(P(=O)(O)O)P(=O)(O)O` showed an IC50 [4] of 302 µM and a pIC50 [4] of 3.5.

In the case of `COCc1cccc(NC(P(=O)(O)O)P(=O)(O)O)c1`, the IC50 [1] is reported as > 300 µM, the IC50 [2] is reported as > 300 µM and the Activity [3] is reported as “inactive”. The IC50 [4] was 9.5 µM, the pIC50 [4] was 5 and the IC50 [5] was > 300 µM.

Compound `CCCCCCCCCCCC(O)(P(=O)(O)O)P(=O)(O)O` has an IC50 [4] of 302 µM and a pIC50 [4] of 3.5.

With `O=P(O)(O)C(Nc1cccc(-c2cc(F)cc(F)c2)c1)P(=O)(O)O` the IC50 [1] was > 100 µM, the IC50 [2] was > 100 µM and the Activity [3] was “inactive”. The IC50 [4] was 2.2 µM, the pIC50 [4] was 5.7 and the IC50 [5] was > 100 µM.

For `O=P(O)(O)C(Nc1cccc(-c2ccc(F)c(F)c2)c1)P(=O)(O)O`, the IC50 [1] was > 300 µM, the IC50 [2] was > 300 µM and the Activity [3] was “inactive”. For the same compound, the IC50 [4] was 2.1 µM, the pIC50 [4] was 5.7 and the IC50 [5] was > 300 µM.

With `COc1ccc(-c2ccc(CC(O)(P(=O)(O)O)P(=O)(O)O)cc2)cc1` the Activity [3] was “inactive”, the IC50 [4] was 5.2 µM and the pIC50 [4] was 5.3.

In the case of `O=P(O)(O)C(O)(Cc1cccc(-c2ccc(F)c(F)c2)c1)P(=O)(O)O`, the IC50 [1] is reported as 253 µM, the IC50 [2] is reported as 236 µM and the Activity [3] is reported as “inactive”. The IC50 [4] was 1 µM, the pIC50 [4] was 6 and the IC50 [5] was 225 µM.

For `O=P(O)(O)C(O)(Cc1cccc(-c2cc(F)ccc2F)c1)P(=O)(O)O`, the IC50 [1] was 141 µM, the IC50 [2] was 122 µM and the Activity [3] was “inactive”. For the same compound, the IC50 [4] was 1.5 µM, the pIC50 [4] was 5.8 and the IC50 [5] was 165 µM.

`CCCCCCCc1ccc(NC(P(=O)(O)O)P(=O)(O)O)cc1` showed an IC50 [4] of 302 µM and a pIC50 [4] of 3.5.

With `O=P(O)(O)C(O)(Cc1cccc(-c2ccc(F)cc2)c1)P(=O)(O)O` the IC50 [1] was 175 µM, the IC50 [2] was 224 µM and the Activity [3] was “inactive”. For the same compound, the IC50 [4] was 1.9 µM, the pIC50 [4] was 5.7 and the IC50 [5] was 173 µM.

In the case of `CCCCCCCCC(O)(P(=O)(O)O)P(=O)(O)O`, the IC50 [4] is reported as 302 µM and the pIC50 [4] is reported as 3.5.

For `O=P(O)(O)C(O)(Cc1ccc(Cl)c(Cl)c1)P(=O)(O)O`, the IC50 [1] was 241 µM, the IC50 [2] was 208 µM and the Activity [3] was “inactive”. For the same compound, the IC50 [4] was 0.5 µM, the pIC50 [4] was 6.3 and the IC50 [5] was 213 µM.

In the case of `O=P(O)(O)C(O)(Cc1ccccc1)P(=O)(O)O`, the IC50 [4] is reported as 302 µM and the pIC50 [4] is reported as 3.5.

For `Cc1ccc(NC(P(=O)(O)O)P(=O)(O)O)cc1-c1ccccc1`, the IC50 [1] was 301 µM, the IC50 [2] was 297 µM and the Activity [3] was “inactive”. For the same compound, the IC50 [4] was 5 µM, the pIC50 [4] was 5.3 and the IC50 [5] was 296 µM.

For `O=P(O)(O)C(Nc1ccc(Cc2ccccc2)cc1)P(=O)(O)O`, the IC50 [1] was > 100 µM, the IC50 [2] was > 100 µM and the Activity [3] was “inactive”. The IC50 [4] was 3.5 µM, the pIC50 [4] was 5.5 and the IC50 [5] was > 100 µM.

Work on `CCCCCCc1ccc(NC(P(=O)(O)O)P(=O)(O)O)cc1` yielded an IC50 [4] of 302 µM and a pIC50 [4] of 3.5.

`NCCCCCC(O)(P(=O)(O)O)P(=O)(O)O` [NERIDRONIC ACID] showed an IC50 [4] of 302 µM and a pIC50 [4] of 3.5.

In the case of `COc1ccc(-c2cccc(CC(O)(P(=O)(O)O)P(=O)(O)O)c2)cc1`, the IC50 [1] is reported as 118 µM, the IC50 [2] is reported as 139 µM and the Activity [3] is reported as “inactive”. The IC50 [4] was 2.4 µM, the pIC50 [4] was 5.6 and the IC50 [5] was 128 µM.

For `O=P(O)(O)C(O)(C[n+]1ccccc1)P(=O)(O)O`, the IC50 [4] was 302 µM and the pIC50 [4] was 3.5.

With `COc1cccc(CC(O)(P(=O)(O)O)P(=O)(O)O)c1` the IC50 [1] was > 300 µM, the IC50 [2] was > 300 µM and the Activity [3] was “inactive”. For the same compound, the IC50 [4] was 5.4 µM, the pIC50 [4] was 5.3 and the IC50 [5] was > 300 µM.

In the case of `O=P(O)(O)C(O)(Cc1cccc(-c2ccc(Cl)cc2)c1)P(=O)(O)O`, the IC50 [1] is reported as 39 µM, the IC50 [2] is reported as 48 µM and the Activity [3] is reported as “inactive”. It also gave an IC50 [4] of 0.9 µM, a pIC50 [4] of 6.1 and an IC50 [5] of 41 µM.

In the case of `O=P(O)(O)C(CNc1ccc(-c2ccccc2)cc1)P(=O)(O)O`, the IC50 [1] is reported as 95 µM, the IC50 [2] is reported as 95 µM and the Activity [3] is reported as “inactive”. It also gave an IC50 [4] of 4.6 µM, a pIC50 [4] of 5.3 and an IC50 [5] of 84 µM.

With `O=P(O)(O)C(O)(Cc1ccc(-c2ccc(Cl)cc2)cc1)P(=O)(O)O` the IC50 [1] was > 100 µM, the IC50 [2] was > 100 µM and the Activity [3] was “inactive”. For the same compound, the IC50 [4] was 3.9 µM, the pIC50 [4] was 5.4 and the IC50 [5] was > 100 µM.

With `O=P(O)(O)C(Nc1cccc(CO)c1)P(=O)(O)O` the IC50 [1] was > 300 µM, the IC50 [2] was > 300 µM and the Activity [3] was “inactive”. The IC50 [4] was 7.9 µM, the pIC50 [4] was 5.1 and the IC50 [5] was > 300 µM.

In the case of `O=P(O)(O)C(Nc1cccc(-c2ccc(F)cc2F)c1)P(=O)(O)O`, the IC50 [1] is reported as > 300 µM, the IC50 [2] is reported as > 300 µM and the Activity [3] is reported as “inactive”. For the same compound, the IC50 [4] was 3.9 µM, the pIC50 [4] was 5.4 and the IC50 [5] was > 300 µM.

`CN(CCCc1ccccc1)CCC(O)(P(=O)(O)O)P(=O)(O)O` showed an IC50 [4] of 302 µM and a pIC50 [4] of 3.5.

With `O=P(O)(O)C(O)(Cc1cccc(Oc2ccccc2)c1)P(=O)(O)O` the IC50 [1] was 212 µM, the IC50 [2] was 176 µM and the Activity [3] was “inactive”. The IC50 [4] was 3.3 µM, the pIC50 [4] was 5.5 and the IC50 [5] was 188 µM.

With `O=P(O)(O)C(CNc1cccc(-c2ccccc2)c1)P(=O)(O)O` the IC50 [1] was > 300 µM, the IC50 [2] was > 300 µM and the Activity [3] was “inactive”. The IC50 [4] was 11.2 µM, the pIC50 [4] was 5 and the IC50 [5] was > 300 µM.

With `O=P(O)(O)C(O)(Cc1cccc2ccccc12)P(=O)(O)O` the IC50 [1] was 248 µM, the IC50 [2] was 225 µM and the Activity [3] was “inactive”. For the same compound, the IC50 [4] was 1.3 µM, the pIC50 [4] was 5.9 and the IC50 [5] was 259 µM.

For `O=P(O)(O)C(Nc1ccc(-c2ccccc2)cc1)P(=O)(O)O`, the IC50 [4] was 302 µM and the pIC50 [4] was 3.5.
